Measurements from publication PMC2858063 (Steroids, 2010).
“Also recorded” adds a separate entry of the source. Where two headings read alike, the source gives them in different places.

Tests used:
female rabbits = conditions: s.c.; cited from earlier work
hu-mPRα [1] = target: T1, hu-mPRα (Homo sapiens, UniProt Q86WK9); experiment: hu-mPRα steroid binding assay; conditions: for RBA (Relative Binding Affinity): compared with progesterone (=100), human mPRα; for binding to hu-mPRα (in words): this study, Fig. 1, Table 1
T1 sequence (Q86WK9 1-346): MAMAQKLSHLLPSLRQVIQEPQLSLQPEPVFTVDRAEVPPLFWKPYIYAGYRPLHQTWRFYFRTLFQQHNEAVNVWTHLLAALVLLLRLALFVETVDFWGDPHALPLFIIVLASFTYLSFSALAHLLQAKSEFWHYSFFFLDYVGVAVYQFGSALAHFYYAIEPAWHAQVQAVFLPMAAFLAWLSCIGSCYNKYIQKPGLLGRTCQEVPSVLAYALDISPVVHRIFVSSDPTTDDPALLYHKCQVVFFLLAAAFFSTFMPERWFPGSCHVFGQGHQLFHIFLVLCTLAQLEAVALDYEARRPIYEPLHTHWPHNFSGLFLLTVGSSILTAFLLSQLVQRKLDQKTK

hu-mPRα [2] = target: T1, hu-mPRα; conditions: cited from earlier work; for binding affinity for nPR compared with mPRα: selectivity in words
human nPR [3] = target: T2, human nPR (Homo sapiens, UniProt P06401); experiment: nPR steroid binding assay; conditions: that of progesterone
T2 sequence (P06401 679-933 limits assumed): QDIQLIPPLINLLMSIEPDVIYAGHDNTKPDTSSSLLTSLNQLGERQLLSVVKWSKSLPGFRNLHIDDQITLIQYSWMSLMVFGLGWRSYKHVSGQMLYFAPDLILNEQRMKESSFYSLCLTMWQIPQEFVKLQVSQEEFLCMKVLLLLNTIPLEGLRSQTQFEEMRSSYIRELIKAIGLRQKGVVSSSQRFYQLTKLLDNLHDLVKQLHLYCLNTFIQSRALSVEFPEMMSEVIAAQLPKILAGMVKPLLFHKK

hu-mPRα [4] = target: T1, hu-mPRα; experiment: MAPK activation assay; type: cell-based; conditions: 100 nM, 10 min, mPRα-transfected MDA-MB-231 cells
How it was run: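 Control and mPRα-transfected MDA-MB-231 cells were serum-starved 5–6 days, then treated 10 min with progestins (100 nM; 1–100 nM for concentration-response), with EGF as positive control. Lysis was in RIPA buffer plus protease inhibitors. Lysate (10 μg/lane, non-reducing) ran on duplicate SDS gels, was blotted, and was probed for total or phospho-p42/44 with rabbit monoclonals, then HRP anti-rabbit 1 h. Detection was by chemiluminescence on film. Runs were repeated 3–4 times, with statistics versus vehicle.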

human nPR [5] = target: T2, human nPR; conditions: cited from earlier work; for pIC50 (mean): 50% displacement of [3H] Org 2058, extracted from log RBA; for logRBA: RBA (%) compared with that of Org 2058 (=100%)
human PR-B = target: T3, human PR-B (Homo sapiens, UniProt P06401); experiment: nPR luciferase reporter assay; type: cell-based; conditions: for nPR antagonist activity: 20 and 100 nM in the presence of 5 nM progesterone
T3 sequence (P06401 1-933): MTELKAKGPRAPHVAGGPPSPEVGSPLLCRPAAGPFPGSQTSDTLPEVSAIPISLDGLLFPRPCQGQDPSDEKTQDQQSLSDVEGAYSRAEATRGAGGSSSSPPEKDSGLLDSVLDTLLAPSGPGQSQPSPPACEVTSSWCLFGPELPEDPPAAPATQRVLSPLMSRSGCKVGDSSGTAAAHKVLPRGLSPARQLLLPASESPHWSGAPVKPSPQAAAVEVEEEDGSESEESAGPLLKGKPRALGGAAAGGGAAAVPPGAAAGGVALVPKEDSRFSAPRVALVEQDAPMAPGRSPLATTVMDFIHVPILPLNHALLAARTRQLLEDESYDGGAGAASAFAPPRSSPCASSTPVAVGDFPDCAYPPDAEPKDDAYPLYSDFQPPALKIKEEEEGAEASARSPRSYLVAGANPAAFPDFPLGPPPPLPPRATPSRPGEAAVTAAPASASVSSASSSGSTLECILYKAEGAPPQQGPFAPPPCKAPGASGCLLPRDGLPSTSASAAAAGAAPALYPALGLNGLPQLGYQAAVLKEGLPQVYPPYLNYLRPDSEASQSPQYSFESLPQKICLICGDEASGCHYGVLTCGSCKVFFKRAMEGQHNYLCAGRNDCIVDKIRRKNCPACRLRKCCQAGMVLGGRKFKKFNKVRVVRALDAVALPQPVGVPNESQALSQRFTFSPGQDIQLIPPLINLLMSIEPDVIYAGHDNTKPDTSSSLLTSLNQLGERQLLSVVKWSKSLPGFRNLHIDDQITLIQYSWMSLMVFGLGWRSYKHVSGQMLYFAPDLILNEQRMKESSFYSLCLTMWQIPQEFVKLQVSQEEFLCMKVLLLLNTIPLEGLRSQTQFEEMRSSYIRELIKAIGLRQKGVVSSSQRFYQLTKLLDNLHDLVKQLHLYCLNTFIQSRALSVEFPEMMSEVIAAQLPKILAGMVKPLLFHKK
How it was run: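 MCF-7 cells in phenol red-free DMEM were co-transfected with human PR-B vector (0.25 μg), MMTV-luciferase reporter (0.6 μg) and Renilla pRL-TK (0.5 μg). […] Cells grew overnight to 90% confluence. Dual-luciferase readings were taken, 10 s each. Firefly/Renilla ratio was reported, in triplicate.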

## CC(=O)[C@H]1CC[C@H]2[C@@H]3CCC4=CC(=O)CC[C@]4(C)[C@H]3CC[C@]12C(C)=O [13-Acetyl-18-norprogesterone]
Female rabbits
  progestational activity in comparison with progesterone: 1/3
hu-mPRα [1]
  RBA (Relative Binding Affinity): 49.9%
  binding to hu-mPRα (in words): low binding affinities

## C#CC1(O)CC[C@H]2[C@@H]3CCC4=CC(=O)CC[C@@H]4[C@H]3CC[C@@]21CC (mixture of isomers) [norgestrel]
hu-mPRα [2]
  binding affinity for nPR compared with mPRα: greater binding affinity for nPR than mPRα

## 18a-methylprogesterone [18a-Methylprogesterone (Org OE 64-0)]
Human nPR [3]
  relative binding affinity for nPR: 20.8%
hu-mPRα [4]
  MAPK activation (phosphorylation of ERK): mPRα agonists
hu-mPRα [1]
  RBA (Relative Binding Affinity): 2009%
  binding to hu-mPRα (in words): affinities higher than that of progesterone

## C[C@]12CC[C@H]3[C@@H](CCC4=CC(=O)CC[C@@]43C)[C@@H]1CC[C@@H]2O [Testosterone]
hu-mPRα [2]; progesterone = 100 %, earlier series
  RBA for hu-mPRα: 22.4%
Human nPR [5]
  pIC50 (mean): 6.02
  logRBA: −0.70

## CC#C[C@]1(O)CC[C@H]2[C@@H]3CCC4=CC(=O)CCC4=C3[C@@H](c3ccc(N(C)C)cc3)C[C@@]21C [Mifepristone]
hu-mPRα [2]; earlier series, listed as RU486
  binding to hu-mPRα (in words): little or no affinity; also recorded: does not bind

## CC(=O)[C@H]1CC[C@H]2[C@@H]3CCC4=CC(=O)[C@H](O)C[C@]4(C)[C@H]3CC[C@]12C [2α-hydroxyprogesterone]
hu-mPRα [2]; earlier series
  binding to hu-mPRα (in words): poor binding

## CC(C)[C@@H]1C[C@H]2[C@@H]3CCC4=CC(=O)CC[C@@H]4[C@H]3CC[C@]2(C)[C@H]1O [17β-Hydroxy-16α-isopropylestr-4-en-3-one]
Human nPR [5]
  pIC50 (mean): 7.72
  logRBA: 1.00

## CC(=O)[C@H]1CC[C@H]2[C@@H]3CCC4=CC(=O)CC[C@@H]4[C@H]3CC[C@]12C [19-Norprogesterone]
hu-mPRα [2]
  binding affinity for nPR compared with mPRα: greater binding affinity for nPR than mPRα
Human nPR [5]
  pIC50 (mean): 8.53
  logRBA: 1.81

## C[C@]12CC[C@H]3[C@@H](CC[C@H]4CC(=O)CC[C@@H]43)[C@@H]1CC[C@@H]2O [5α-Dihydronandrolone]
Human nPR [5]
  pIC50 (mean): 6.50
  logRBA: −0.22

## CC[C@]1(O)CC[C@H]2[C@@H]3CCC4=CC(=O)CC[C@@H]4[C@H]3CC[C@@]21C [17-Hydroxy-19-nor-17α-pregn-4-en-3-one]
Human nPR [5]
  pIC50 (mean): 8.24
  logRBA: 1.52

## C#C[C@]1(O)CC[C@H]2[C@@H]3CCC4=CC(=O)CC[C@@H]4[C@H]3CC[C@@]21C [norethisterone]
hu-mPRα [2]
  binding affinity for nPR compared with mPRα: greater binding affinity for nPR than mPRα

## C[C@]12CCC(=O)C=C1CC[C@@H]1[C@@H]2CC[C@]2(C)C(=O)CC[C@@H]12 [Androst-4-ene-3,17-dione]
Human nPR [5]
  pIC50 (mean): 6.02
  logRBA: −0.70
hu-mPRα [1]
  binding to hu-mPRα (in words): unable to bind

## C=C[C@]12CCC(=O)C=C1CC[C@H]1[C@@H]3CC[C@H](C(C)=O)[C@@]3(C)CC[C@@H]12 [10-ethenyl-19-norprogesterone]
Human nPR [3]
  relative binding affinity for nPR: 12.9%
hu-mPRα [4]
  MAPK activation (phosphorylation of ERK): mPRα agonists
Human PR-B
  nPR antagonist activity: weak antagonist activity
hu-mPRα [1]
  RBA (Relative Binding Affinity): 257.7%
  binding to hu-mPRα (in words): affinities higher than that of progesterone

## CC[C@H]1CC[C@H]2[C@@H]3CCC4=CC(=O)CC[C@]4(C)[C@H]3CC[C@]12C(C)=O [13-Acetyl-18-norpregn-4-en-3-one]
Female rabbits
  progestational activity in comparison with progesterone: 1/4
hu-mPRα [1]
  RBA (Relative Binding Affinity): <1%
  binding to hu-mPRα (in words): lost all affinity

## CCC1CC2C3CCC4=CC(=O)CCC4C3CCC2(C)C1C(=O)CO (stereo not drawn) [16α-ethyl-21-hydroxy-19-norpregn-4-ene-3,20-dione]
hu-mPRα [2]; earlier series
  binding to hu-mPRα (in words): poor binding affinities
hu-mPRα [2]
  binding affinity for nPR compared with mPRα: greater binding affinity for nPR than mPRα
Human nPR [5]
  logRBA: 2.00

## CC(=O)[C@H]1CC[C@H]2[C@@H]3CCC4=CC(=O)CC[C@]4(C)[C@H]3[C@@H](O)C[C@]12C [11β-hydroxyprogesterone]
hu-mPRα [2]; mPRα, observed earlier
  lower binding affinity relative to progesterone: 10 fold

## CC[C@]1(O)CC[C@H]2[C@@H]3CCC4=CCCC[C@@H]4[C@H]3CC[C@@]21C [Ethylestrenol]
Human nPR [5]
  pIC50 (mean): 7.21
  logRBA: 0.49

## C=CC[C@]1(O)CC[C@H]2[C@@H]3CCC4=CCCC[C@@H]4[C@H]3CC[C@@]21C [Allylestrenol]
Human nPR [5]
  pIC50 (mean): 7.04
  logRBA: 0.32

## CCC(=O)[C@@]1(C)CC[C@H]2[C@@H]3CCC4=CC(=O)CCC4=C3CC[C@@]21C [Promegestone]
hu-mPRα [2]; earlier series, listed as R5020
  binding to hu-mPRα (in words): little or no affinity; also recorded: poor binding affinities
Human nPR [5]
  pIC50 (mean): 8.90
  logRBA: 2.18

## C=C[C@]12CC[C@H]3[C@@H](CCC4=CC(=O)CC[C@@]43C)[C@@H]1CC[C@@H]2C(C)=O [13-ethenyl-18-norprogesterone]
hu-mPRα [4]
  MAPK activation (phosphorylation of ERK): mPRα agonists
Human PR-B; PR-B and PRE-luciferase reporter in MCF-7 cells, 50 nM (19-CH2P4 also 1–50 nM)
  nPR agonist activity: showed nPR agonist activity
hu-mPRα [1]
  RBA (Relative Binding Affinity): 168.2%
  binding to hu-mPRα (in words): affinities higher than that of progesterone

## C[C@]12CC[C@H]3[C@@H](CCC4=CC(=O)CC[C@@H]43)[C@@H]1CC[C@@H]2O [Nandrolone, 19-nortestosterone]
Human nPR [5]
  pIC50 (mean): 7.20
  logRBA: 0.48

## C#C[C@]1(O)CC[C@H]2[C@@H]3CCC4=CC(=O)CC[C@]4(C)[C@H]3CC[C@@]21C [Ethisterone]
hu-mPRα [2]
  binding affinity for nPR compared with mPRα: greater binding affinity for nPR than mPRα

## C[C@]12CCC(=O)C[C@@H]1CC[C@@H]1[C@@H]2CC[C@]2(C)[C@@H](O)CC[C@@H]12 [5α-Dihydrotestosterone (DHT), 5α-Dihydrotestosterone]
Human nPR [5]
  pIC50 (mean): 6.16
  logRBA: −0.56

## C[C@]1(O)CC[C@H]2[C@@H]3CCC4=CC(=O)CC[C@@H]4[C@H]3CC[C@@]21C [17β-Hydroxy-17α-methylestr-4-en-3-one]
Human nPR [5]
  pIC50 (mean): 7.66
  logRBA: 0.94

## C#C[C@]1(O)CC[C@H]2[C@@H]3CCC4=CCCC[C@@H]4[C@H]3CC[C@@]21C [Lynestrenol]
Human nPR [5]
  pIC50 (mean): 6.95
  logRBA: 0.23

## 19a-methylprogesterone [19a-Methylprogesterone (Org OD 13-0)]
Human nPR [3]
  relative binding affinity for nPR: 2.3%
hu-mPRα [4]
  MAPK activation (phosphorylation of ERK): mPRα agonists
Human PR-B
  nPR antagonist activity: weak antagonist activity
hu-mPRα [1]
  RBA (Relative Binding Affinity): 92.7%
  binding to hu-mPRα (in words): relatively high affinity
